Calls of active or inactive are those of the source. The rule behind the calls is not given here.
Key:
[1] = Antiproliferative activity against human EAhy926 cells measured after 48 hrs by MTT assay; assay type: functional, cell-based; details: EA.hy 926, 48 h
[2] = Aqueous solubility of the compound; assay type: physicochemical
Gallus gallus = species on record: Gallus gallus; assay: Antiangiogenic activity against 5-day-old chicken egg chorioallantoic membrane at 0.3 to 30 uM/disc incubated for 48 hrs by microscopic analysis; assay type: functional, tissue-based
EA.hy 926 [3] = assay: Antiangiogenic activity against human EAhy926 cells assessed as inhibition of VEGF-induced capillary-like tube formation measured after 24 hrs by phase contrast microscopic analysis; assay type: functional, cell-based
In short: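 EA.HY926 cells were plated on Matrigel-coated wells and treated for 24 h at 0.3–30. Capillary-like tubules with multicentric junctions were scored by imaging against compound-free controls.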

EA.hy 926 [4] = assay: Antimigratory activity against human EAhy926 cells assessed as inhibition of VEGF-induced cell migration incubated for 24 hrs by wound healing assay; assay type: functional, cell-based
In short: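 Wound-healing scratch assay in EA.HY926 endothelial cells with VEGF stimulation. Compound tested across 0.3 to 30, with Endostar as positive control. Migration was compared against untreated cells.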

Compound	IC50 [1] [µM]	further results
CC(C)Cn1c2ccccc2c2ccnc(CNCCCCNCc3nccc4c5ccccc5n(CC(C)C)c34)c21	8.06	–
c1ccc(CCCn2c3ccccc3c3ccnc(CNCCCCCNCc4nccc5c6ccccc6n(CCCc6ccccc6)c45)c32)cc1	2.76	–
CCCCn1c2ccccc2c2ccnc(CNCCCNCc3nccc4c5ccccc5n(CCCC)c34)c21	8.39	–
CCCCCCn1c2ccccc2c2ccnc(CNCCCCCNCc3nccc4c5ccccc5n(CCCCCC)c34)c21	5.16	–
c1ccc(CCCn2c3ccccc3c3ccnc(CNCCCCCCNCc4nccc5c6ccccc6n(CCCc6ccccc6)c45)c32)cc1	3.22	–
CCCCCCCCn1c2ccccc2c2ccnc(CNCCCCCNCc3nccc4c5ccccc5n(CCCCCCCC)c34)c21	8	–
CCCCCCCCn1c2ccccc2c2ccnc(CNCCCCNCc3nccc4c5ccccc5n(CCCCCCCC)c34)c21	9.33	–
CCCCn1c2ccccc2c2ccnc(CNCCCCCCNCc3nccc4c5ccccc5n(CCCC)c34)c21	2.92	–
COc1ccc(/C=C\c2cc(OC)c(OC)c(OC)c2)cc1OP(=O)(O)O [FOSBRETABULIN]	6.4	–
c1ccc(Cn2c3ccccc3c3ccnc(CNCCCCCCNCc4nccc5c6ccccc6n(Cc6ccccc6)c45)c32)cc1	3.81	–
CCCCCCn1c2ccccc2c2ccnc(CNCCCNCc3nccc4c5ccccc5n(CCCCCC)c34)c21	9.23	–
Clc1cccc(Cn2c3ccccc3c3ccnc(CNCCCCCNCc4nccc5c6ccccc6n(Cc6cccc(Cl)c6)c45)c32)c1	4.69	–
c1ccc(Cn2c3ccccc3c3ccnc(CNCCCNCc4nccc5c6ccccc6n(Cc6ccccc6)c45)c32)cc1	8.89	–
CCCCn1c2ccccc2c2ccnc(CNCCCCNCc3nccc4c5ccccc5n(CCCC)c34)c21	4.37	–
CC(C)Cn1c2ccccc2c2ccnc(CNCCCCCCNCc3nccc4c5ccccc5n(CC(C)C)c34)c21	5.55	–
Cn1c2ccccc2c2ccnc(CNCCCCCCNCc3nccc4c5ccccc5n(C)c34)c21	11.5	–
CCn1c2ccccc2c2ccnc(CNCCCNCc3nccc4c5ccccc5n(CC)c34)c21	7.77	–
c1ccc2c(c1)[nH]c1c(CNCCCCCNCc3nccc4c3[nH]c3ccccc34)nccc12	14.5	–
Fc1ccc(Cn2c3ccccc3c3ccnc(CNCCCNCc4nccc5c6ccccc6n(Cc6ccc(F)cc6)c45)c32)cc1	8.87	–
CCn1c2ccccc2c2ccnc(CNCCCCNCc3nccc4c5ccccc5n(CC)c34)c21	5.36	–
Cl.c1ccc2c(c1)[nH]c1c(CNCCCCNCc3nccc4c3[nH]c3ccccc34)nccc12	25.8	solubility [2]: > 10000 µg/mL
CCCCCCn1c2ccccc2c2ccnc(CNCCCCNCc3nccc4c5ccccc5n(CCCCCC)c34)c21	8.93	–
CCCCn1c2ccccc2c2ccnc(CNCCCCCNCc3nccc4c5ccccc5n(CCCC)c34)c21	2.16	Activity (Gallus gallus): Active; inhibition (EA.hy 926 [3]): Dose-dependent effect; inhibition (EA.hy 926 [4]): Dose-dependent effect
c1ccc(CCCn2c3ccccc3c3ccnc(CNCCCNCc4nccc5c6ccccc6n(CCCc6ccccc6)c45)c32)cc1	9.35	–
Cn1c2ccccc2c2ccnc(CNCCCCNCc3nccc4c5ccccc5n(C)c34)c21	17	–
c1ccc(CCCn2c3ccccc3c3ccnc(CNCCCCNCc4nccc5c6ccccc6n(CCCc6ccccc6)c45)c32)cc1	4.78	–
CCCCCCn1c2ccccc2c2ccnc(CNCCCCCCNCc3nccc4c5ccccc5n(CCCCCC)c34)c21	8.2	–
Fc1ccc(Cn2c3ccccc3c3ccnc(CNCCCCNCc4nccc5c6ccccc6n(Cc6ccc(F)cc6)c45)c32)cc1	4.96	–
CC(C)n1c2ccccc2c2ccnc(CNCCCCCCNCc3nccc4c5ccccc5n(C(C)C)c34)c21	8.56	–
